Test results as given in ChEMBL document CHEMBL2177071, “The effect of Pro(2) modifications on the structural and pharmacological properties of endomorphin-2” (J Med Chem, 2012).

Legend:
[1] = target: Delta-type opioid receptor (Rattus norvegicus) (UniProt P33533); assay: (§1) Displacement of [3H][Ile5,6]deltorphin 2 from delta opioid receptor in Wistar rat brain membranes; type: cell membranes; conditions: Membrane
Procedure, shortened: (§2)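 Competitive displacement in crude rat brain membrane preparation, with the test peptide at a range of concentrations. Ki is calculated from EC50 by Cheng–Prusoff, Ki = EC50/(1+[ligand]/Kd), using Kd values from the literature. Means ± SEM, n ≥ 3.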

[2] = Half life in Wistar rat brain homogenate; type: ADME, tissue-based
Procedure, shortened: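 Peptide incubated in crude rat brain membrane homogenate with a protein content of 4.7 mg/mL, and its disappearance followed over time. Half-life is calculated from pseudo-first-order kinetics. Means of at least three individual experiments ± SEM.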

[3] = target: Delta-type opioid receptor (Rattus norvegicus, UniProt P33533); assay: as §1; type: cell membranes, Membrane; procedure, shortened: as §2
Chain of Delta-type opioid receptor (P33533 whole entry): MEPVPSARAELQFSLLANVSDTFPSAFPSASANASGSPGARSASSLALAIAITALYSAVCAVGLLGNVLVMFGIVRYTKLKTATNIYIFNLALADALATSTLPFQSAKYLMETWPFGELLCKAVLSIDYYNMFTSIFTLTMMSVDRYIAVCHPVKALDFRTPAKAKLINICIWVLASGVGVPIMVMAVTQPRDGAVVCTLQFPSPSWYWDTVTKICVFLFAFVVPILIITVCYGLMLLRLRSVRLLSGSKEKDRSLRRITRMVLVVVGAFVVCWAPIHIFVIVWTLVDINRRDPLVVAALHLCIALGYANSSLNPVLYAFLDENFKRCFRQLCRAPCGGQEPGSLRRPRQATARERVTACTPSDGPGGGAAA

[4] = target: T1, Mu-type opioid receptor (Rattus norvegicus, UniProt P33535); type: cell membranes, Wistar, Membrane
T1 sequence (P33535 whole entry): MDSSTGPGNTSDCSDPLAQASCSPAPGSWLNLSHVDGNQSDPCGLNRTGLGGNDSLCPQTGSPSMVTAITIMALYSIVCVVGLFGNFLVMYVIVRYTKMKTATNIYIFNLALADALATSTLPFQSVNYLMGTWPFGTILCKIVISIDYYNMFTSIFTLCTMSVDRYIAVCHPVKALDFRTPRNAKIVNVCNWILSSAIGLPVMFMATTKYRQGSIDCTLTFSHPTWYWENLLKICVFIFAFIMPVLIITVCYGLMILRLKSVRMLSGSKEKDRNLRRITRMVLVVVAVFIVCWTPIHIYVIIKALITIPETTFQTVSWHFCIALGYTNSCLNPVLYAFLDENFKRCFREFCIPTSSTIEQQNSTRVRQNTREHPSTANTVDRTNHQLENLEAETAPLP

[5] = target: T1, Mu-type opioid receptor; assay: Agonist activity at mu opioid receptor in Wistar rat brain membranes after 60 mins by [35S]GTPgammaS binding assay; type: functional, cell membranes, Membrane

Chain of Delta-type opioid receptor (Rattus norvegicus) (P33533 whole entry): as the sequence (P33533 whole entry) above

Q: With NC(=O)[C@H](Cc1ccccc1)NC(=O)[C@H](Cc1ccccc1)NC(=O)[C@@H]1CCCN1C(=O)[C@@H](N)Cc1ccc(O)cc1 [ENDOMORPHIN 2] as the molecule, how does the Activity [1] read?
A: Its Activity is “Dose-dependent effect”.

Q: And the half-life [2]?
A: Its half-life is 5.8 min.

Q: With NC(=O)[C@H](Cc1ccccc1)NC(=O)[C@H](Cc1ccccc1)NC(=O)C[C@@H]1CCCN1C(=O)[C@@H](N)Cc1ccc(O)cc1 as the molecule, how does the Activity [1] read?
A: Its Activity is “Dose-dependent effect”.

Q: What about the Ki [3] of the same molecule?
A: The Ki was over 10000 nM.

Q: And the half-life [2]?
A: The half-life was 34 min.

Q: And the Ki [4]?
A: Its Ki is 27 nM.

Q: And the EC50 [5]?
A: Its EC50 is 845 nM.

Q: Which Activity [1] does the source give for NC(=O)[C@H](Cc1ccccc1)NC(=O)[C@H](Cc1ccccc1)NC(=O)[C@@H]1CC=C[C@@H]1NC(=O)[C@@H](N)Cc1ccc(O)cc1 here?
A: Its Activity is “Dose-dependent effect”.

Q: And the Ki [3]?
A: Its Ki is over 10000 nM.

Q: With NC(=O)[C@H](Cc1ccccc1)NC(=O)[C@H](Cc1ccccc1)NC(=O)[C@@H]1C[C@@H](O)CN1C(=O)[C@@H](N)Cc1ccc(O)cc1 as the molecule, how does the Activity [1] read?
A: Its Activity is “Dose-dependent effect”.

Q: What about the Ki [3] of the same molecule?
A: Its Ki is over 10000 nM.

Q: What about the half-life [2] of the same molecule?
A: The half-life was 17 min.

Q: And the Ki [4]?
A: The Ki was 44 nM.

Q: And the EC50 [5]?
A: Its EC50 is 66 nM.

Q: Which Activity [1] does the source give for NC(=O)[C@H](Cc1ccccc1)NC(=O)[C@H](Cc1ccccc1)NC(=O)[C@@H]1CC=CC[C@@H]1NC(=O)[C@@H](N)Cc1ccc(O)cc1 here?
A: The Activity was “Dose-dependent effect”.

Q: What about the Ki [3] of the same molecule?
A: The Ki was over 10000 nM.

Q: For NC(=O)[C@H](Cc1ccccc1)NC(=O)[C@H](Cc1ccccc1)NC(=O)[C@H]1CC=C[C@H]1NC(=O)[C@@H](N)Cc1ccc(O)cc1, which Activity [1] is on record?
A: Its Activity is “Dose-dependent effect”.

Q: And the Ki [3]?
A: The Ki was 9930 nM.

Q: What about the half-life [2] of the same molecule?
A: The half-life was over 1200 min.

Q: Which results are given for NC(=O)[C@H](Cc1ccccc1)NC(=O)[C@H](Cc1ccccc1)NC(=O)[C@H]1CC=CC[C@H]1NC(=O)[C@@H](N)Cc1ccc(O)cc1?
A: Activity [1]: Dose-dependent effect; Ki [3]: 1030 nM; half-life [2]: > 1200 min
